# TRPC4 inh: inhibitors of mouse TRPC4 channel, primary screen, Fluo4 calcium, HEK293 TRPC4beta/mu-opioid cells | DAMGO-evoked Fluo4 calcium flux; active compounds read low | B-score at 10 µM | hit rate 0.39% among 300,000;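 active means B-score over 3 SD under the library average, no early fluorescence shift, positive overall ratio signal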
# Target sequence (Q9QUQ5 whole entry, looked up): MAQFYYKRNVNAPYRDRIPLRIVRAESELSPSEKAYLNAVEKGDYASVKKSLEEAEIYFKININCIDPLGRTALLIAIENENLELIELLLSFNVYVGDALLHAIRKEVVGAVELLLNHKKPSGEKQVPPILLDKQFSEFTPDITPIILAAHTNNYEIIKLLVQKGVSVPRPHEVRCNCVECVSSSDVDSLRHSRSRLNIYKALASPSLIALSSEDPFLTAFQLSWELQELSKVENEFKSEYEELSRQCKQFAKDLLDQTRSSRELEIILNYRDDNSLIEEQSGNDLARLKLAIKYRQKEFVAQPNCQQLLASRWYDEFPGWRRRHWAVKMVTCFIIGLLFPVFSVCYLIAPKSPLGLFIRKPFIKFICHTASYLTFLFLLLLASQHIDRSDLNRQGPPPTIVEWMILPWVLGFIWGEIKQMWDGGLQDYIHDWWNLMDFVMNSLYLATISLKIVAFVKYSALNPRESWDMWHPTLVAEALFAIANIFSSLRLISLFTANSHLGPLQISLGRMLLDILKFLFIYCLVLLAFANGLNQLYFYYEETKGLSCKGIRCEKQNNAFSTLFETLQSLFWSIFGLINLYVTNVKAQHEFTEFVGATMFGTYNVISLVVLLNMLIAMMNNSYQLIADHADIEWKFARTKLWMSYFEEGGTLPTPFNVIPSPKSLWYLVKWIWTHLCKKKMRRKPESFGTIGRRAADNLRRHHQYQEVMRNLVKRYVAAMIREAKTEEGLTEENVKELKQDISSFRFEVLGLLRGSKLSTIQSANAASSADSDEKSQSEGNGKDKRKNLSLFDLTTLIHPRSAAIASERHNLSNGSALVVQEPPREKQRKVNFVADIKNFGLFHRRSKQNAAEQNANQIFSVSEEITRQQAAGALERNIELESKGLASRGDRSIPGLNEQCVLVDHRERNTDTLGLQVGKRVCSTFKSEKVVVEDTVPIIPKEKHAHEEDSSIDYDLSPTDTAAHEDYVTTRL
#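 Signal: kinetic Fluo4 fluorescence imaging of calcium influx. Material: stable TRPC4beta/mu-opioid receptor HEK293 cells. Probe or stimulus: DAMGO in two steps, submaximal then maximal.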
# TRPC4 agonist: activators of mouse TRPC4 channel, primary screen, Fluo4 calcium, HEK293 TRPC4beta/mu-opioid cells | Short transient receptor potential channel 4 (Mus musculus), Q9QUQ5 | Fluo4 calcium fluorescence; active compounds read high | B-score at 10 µM | hit rate 0.49% among 310,000;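 active means B-score above 5 SD of library B-scores, and initial fluorescence ratio not above library mean plus 5 SD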;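 further: positive B-score marks a calcium rise read as TRPC4 activation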
#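 Test system: HEK293 cells stably co-expressing mouse TRPC4beta and mu-opioid receptor | Schedule: Fluo4 dye loading 45 min at room temperature, 110 s recording | Measured by: Kinetic Fluo4 calcium fluorescence, 5 s baseline at 1 Hz | Evaluation: B score of integrated ratio | Controls: Buffer (low) and maximal DAMGO (high)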
# TRPC6 act: mouse TRPC6 channel activators, primary screen, cell-based, HEK293, membrane potential dye; hit rate 0.13% among 310,000; HEK293-TRPC6 membrane potential dye fluorescence; active compounds read high; AID 2550, 2010; Short transient receptor potential channel 6 (Mus musculus), Q61143; B-score at 10 µM;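 active means B-score of the integrated fluorescence ratio above library mean plus 3 SD, and starting fluorescence ratio within library mean plus 5 SD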;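 further: higher score means more depolarization so channel activation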
# TRPC6 inhibitor: mouse TRPC6 channel inhibitors, primary screen, cell-based, HEK293, membrane potential dye; B-score at 10 µM; Short transient receptor potential channel 6 (Mus musculus), Q61143; hit rate 1.1% among 310,000; ACh-evoked depolarization; active compounds read low;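 active means B-score under library mean minus 3 SD, initial fluorescence not abnormally high, positive integrated signal ratio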;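 further: B-score derived from integrated fluorescence ratio over the kinetic read; more negative B-score means stronger inhibition of depolarization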
# TRPC4 PAM: positive allosteric modulators of TRPC4, primary screen, cell-based, mouse TRPC4beta, HEK293 mu-opioid, Fluo-4 calcium. DAMGO EC20, Fluo-4 Ca2+ flux; active compounds read high. B-score at 10 µM. Short transient receptor potential channel 4 (Mus musculus), Q9QUQ5. hit rate 0.42% among 310,000;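 active means B-score of calcium response area above 5 SD of library B-scores, with initial fluorescence ratio within 5 SD of library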;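 further: B-score of integrated fluorescence ratio over time as area under calcium response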
# TRPC4 spec 2: second selectivity test of TRPC6 inhibitors: effect on mouse TRPC4; HEK293 TRPC4/MOR, membrane potential dye fluorescence; channel activated by saturating DAMGO dose; inhibition, % at 10 µM; shares compounds with TRPC6 inhibitor; hit rate 42% among 920; AID 2776;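 active means compounds whose fluorescence signal differed from control wells by over 3 SD, either direction, in both duplicate plates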
# TRPC4 spec: mouse TRPC4 modulation by TRPC6 hits, confirmation, selectivity assay for TRPC6 inhibitor project, cell-based, HEK293 TRPC4/mu-opioid, membrane potential dye | shares compounds with TRPC6 inhibitor | membrane potential fluorescence | activity change, negative = inhibition, % at 10 µM | hit rate 61% among 920;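 active means rise or fall in signal beyond 3 SD of buffer-only wells in both replicate plates, either sign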;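 further: integrated kinetic ratio of fluorescence range over baseline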
# HEK293 MPD ctr 2-1: nonspecific membrane potential effects, parental HEK293, confirmation, counter-screen for TRPC6 inhibitor project, cell-based, second counter screen; signal change vs control, % at 10 µM; hit rate 31% among 920; shares compounds with TRPC6 inhibitor; parental HEK293 membrane potential dye fluorescence; maximal acetylcholine challenge after compound addition;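 active means membrane potential signal moving either way by over 3 SD of the maximum-effect control, in both duplicate plates, meaning non-specific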
# HEK293 MPD ctr-1: membrane potential modulation in parental HEK293, confirmation, counter-screen for TRPC6 inhibitor project, cell-based | hit rate 60% among 920 | membrane potential signal change, % at 10 µM | shares compounds with TRPC6 inhibitor | parental HEK293 membrane potential dye fluorescence;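 active means membrane potential signal shifting up or down by more than 3 SD of buffer-only wells, on both duplicate plates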
# HEK293 MPD ctr-2: parental HEK293 membrane potential modulation, confirmation, counter-screen for TRPC6 modulator project, cell-based; hit rate 51% among 2,400; shares compounds with TRPC6 inhibitor; membrane potential dye fluorescence; membrane potential signal change, % at 10 µM;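 active means membrane potential signal moves up or down beyond 5 SD from buffer-only wells, on both duplicate plates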
# HEK293 MPD ctr 2-2: second counter-screen for TRPC6 modulators: effect in parental HEK293 cells | hit rate 14% among 2,400 | membrane potential dye fluorescence; after compound, maximal acetylcholine stimulation | AID 488926 | inhibition, % at 10 µM | shares compounds with TRPC6 inhibitor;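 active means membrane potential signal drops by more than 5 SD from the mean control signal, in both duplicate plates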;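 further: plate controls were acetylcholine ECmax control wells for no effect and buffer only wells for full effect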
# TRPC4 ctr mod: TRPC4 modulation by TRPC6 hit compounds, confirmation, selectivity assay for TRPC6 modulator project, cell-based, HEK293 TRPC4/mu-opioid, membrane potential dye, mouse; hit rate 69% among 2,400; AID 488927, 2010; percent change from control (negative = decrease, positive = increase), % at 10 µM; shares compounds with TRPC6 inhibitor; membrane potential fluorescence;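 active means membrane potential signal moved up or down beyond 5 SD of buffer control wells, in both duplicate plates, actives on both sides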;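 further: plate controls were assay buffer wells for no effect and DAMGO maximal-effect wells for full effect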
# TRPC4 ctr inh 2: second check of whether TRPC6 modulators also affect mouse TRPC4; shares compounds with TRPC6 inhibitor; HEK293 TRPC4/mu-opioid, membrane potential dye fluorescence; stimulated with maximal-effect DAMGO; inhibition, % at 10 µM; hit rate 55% among 2,400; AID 488928;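 active means drop in membrane potential signal beyond 5 SD of the control wells in both duplicate plates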;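 further: TRPC4 counter screen for TRPC6 hits run under conditions tuned for TRPC6 not TRPC4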
# TRPC6 inh conf: mouse TRPC6 channel inhibitors, confirmation, HEK293 cells, membrane potential dye, duplicate; shares compounds with TRPC6 inhibitor; ACh-evoked depolarization; inhibition, % at 10 µM; hit rate 43% among 3,300;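 active means fluorescence ratio falls more than 5 SD below the full-stimulation control mean, in both duplicate runs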;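 further: integrated fluorescence ratio of peak minus minimum over baseline after agonist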
# TRPC6 act conf: mouse TRPC6 channel activators, confirmation, HEK293 cells, membrane potential dye, duplicate | shares compounds with TRPC6 inhibitor | hit rate 11% among 2,800 | AID 488961, 2010 | HEK293-TRPC6 membrane potential dye fluorescence, FDSS | activation, % at 10 µM;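 active means ratio signal rise beyond 5 SD above unstimulated control wells' mean, seen in both duplicate runs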;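 further: plate controls were buffer EC0 wells for no effect and acetylcholine ECmax response for full effect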
# * marks the source's active call; other numbers are inactive results; i = inactive; . = no result shown. Rows were chosen to be rich in hits. Some 2.3% of all compounds tested hit in one or more screens of this group.
SMILES,TRPC4 inh,TRPC4 agonist,TRPC6 act,TRPC6 inhibitor,TRPC4 PAM,HEK293 MPD ctr-2,HEK293 MPD ctr 2-2,TRPC4 ctr mod,TRPC4 ctr inh 2,TRPC6 inh conf,TRPC6 act conf,others
O=[N+]([O-])C(/C=C(/Cl)[N+](=O)[O-])=C(N1CCCCC1)N1CCCCC1,i,i,i,i,i,.,.,.,.,.,.,
COc1ccccc1NC(=O)Nc1ccc2c(c1)CCC2,i,i,i,-5*,i,i,i,i,i,i,i,
Cc1nc(C)c(CCNC(=O)c2ccccc2)s1,i,i,i,-6*,i,i,i,i,i,i,i,
Cc1ccc([N+](=O)[O-])cc1N=Nc1c(C)[nH]n(C(N)=S)c1=O,i,i,i,i,i,.,.,.,.,.,.,
CCC(C)N(C(=O)COC(=O)CNC(=O)c1sc2ccccc2c1Cl)C1CCS(=O)(=O)C1 (stereo not drawn),i,i,i,i,i,.,.,.,.,.,.,
CCOC(=O)c1ccccc1NC(=O)c1c(F)c(F)c(F)c(F)c1F,i,i,i,-6.2*,i,i,i,i,i,i,i,
CCOc1ccc(N2C=Nc3ccc(OCC)cc3C2)cc1,i,i,i,-5.7*,i,-82%*,i,-18%*,34%*,i,i,
CCOc1ccc(N(C(=O)CNC(=O)c2ccco2)C(C(=O)NCC2CCCO2)c2ccccc2)cc1 (stereo not drawn),i,i,i,i,i,.,.,.,.,.,.,
Cc1ccc2[nH]c(=O)c(CN(CCCN(C)C)C(=S)NCCc3ccccc3)cc2c1,i,i,i,i,i,.,.,.,.,.,.,
COC(=O)c1ccccc1NC(=O)COC(=O)C1CCCCC1,i,i,i,-5*,i,142%*,i,31%*,i,41%*,.,
O=C(CNC1CCCCCC1)Nc1ccc(N2CCCC2)cc1,i,i,i,i,i,.,.,.,.,.,.,
O=c1cc(-c2ccccc2)oc2ccc(O)cc12,i,i,i,i,i,.,.,.,.,.,.,
Cc1cc(C)nc(NS(=O)(=O)c2ccc(NC(=O)CSc3nc(-c4ccccc4)c(C#N)c(=O)[nH]3)cc2)n1,i,i,13*,i,i,i,i,10%*,i,i,81%*,
Nc1cc(=O)[nH]c(=O)n1CCCc1ccccc1,i,i,i,i,i,.,.,.,.,.,.,
O=C(c1cc(C(=O)N2CCOCC2)c2nc3ccccc3n2c1)c1cc(Cl)cc(Cl)c1O,i,i,i,i,i,.,.,.,.,.,.,
Cc1ccc(-c2nc(C(=O)NCCCN(C)C)cc3c2[nH]c2ccccc23)cc1,i,i,i,-9.8*,i,.,.,.,.,78%*,i,TRPC4 spec 2=30%*;TRPC4 spec=-21%*;HEK293 MPD ctr 2-1=30%*;HEK293 MPD ctr-1=-255%*
COCCCNCCCOc1ccc(Cl)cc1C(C)(C)C,i,i,i,i,i,.,.,.,.,.,.,
COc1ccc(-c2cn3cc(C)ccc3n2)cc1OC,i,i,i,-7.6*,i,.,.,.,.,i,i,TRPC4 spec 2=i;TRPC4 spec=-9.8%*;HEK293 MPD ctr 2-1=-28%*;HEK293 MPD ctr-1=i
c1ccc(C[C@H]2CNCCN2CCCCC2CCCCC2)cc1,i,i,i,-6*,i,i,i,i,48%*,i,i,
Cc1ccc(S(=O)(=O)NCc2ccccc2)cc1C(=O)N1CCCCCCC1,i,i,i,i,i,.,.,.,.,.,.,
COc1ccc(Cl)cc1N/C(N)=N/c1nc(C)cc(C)n1,-7*,i,i,-5.6*,i,i,i,-10%*,i,i,i,
CCCCOc1ccc(CSC2=NCCN2)cc1[N+](=O)[O-],i,i,i,i,i,.,.,.,.,.,.,
CCOc1ccc(N=Cc2ccc3ccccc3c2)cc1,i,i,i,i,i,.,.,.,.,.,.,
Cc1ccc2nc(CSc3nnc(-c4ccco4)o3)cc(=O)n2c1,i,i,i,-5.3*,i,i,i,i,i,i,.,
CS(=O)(=O)N(Cc1cccc(CN(C(C(=O)O)c2ccccc2)S(C)(=O)=O)c1)C(C(=O)O)c1ccccc1 (stereo not drawn),i,i,i,-8.7*,i,.,.,.,.,i,i,TRPC4 spec 2=i;TRPC4 spec=i;HEK293 MPD ctr 2-1=i;HEK293 MPD ctr-1=i

# Assay outcomes deposited in PubChem by Johns Hopkins Ion Channel Center.
